The values that follow come from ChEMBL document CHEMBL4350999, “Enhanced tumor retention of NTSR1-targeted agents by employing a hydrophilic cysteine cathepsin inhibitor” (Eur J Med Chem, 2019).

Each structure is given as a SMILES string. Active and inactive are the calls of the source. The rule behind the calls is not given here.

Data set [1] has as its target T1, Procathepsin L (Homo sapiens, UniProt P07711). Nature of the data set: Binding affinity to cathepsin L in human HT-29 cells assessed as intracellular adduct formation at 0.74 MBq incubated for 4 hrs and measured after 24 hrs in presence of DOTA-beta-ala-[N-alpha-Me8, Dmt11, Tle12] NT6-13 using 177Lu labelled compound by SDS-PAGE analysis. In kind it is cell-based. On the set-up: dose or concentration left out as unconfirmed. Put shortly: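 HT-29 cells (1 × 10^6/well) incubated 4 h at 37 °C with 177Lu conjugate (20 μCi, 0.74 MBq) in 1 mL medium, with or without E-64 (10 μM) or NTSR1 peptide N1 (20 μM). Cells washed and refed; at set times cells pooled, RIPA-lysed with protease inhibitor. Lysates heated 85 °C 2 min, run on 16% tris-glycine SDS-PAGE, and phosphor autoradiography taken after 72 h exposure.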

A short description of data set [2]: Drug uptake in lung of SCID mouse xenografted with human HT-29 cells pretreated for 1 hr with colchicine at 1 mg/kg, ip followed by 177Lu labelled compound at 0.37 MBq/mouse, iv measured at 24 hrs by gamma counter analysis. In kind it is ADME, organism-based. To be noted: in vivo. Put shortly:
(§1)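 HT-29 flank xenografts in female SCID mice (5 × 10^6 cells in Matrigel, about 80 mm3). Colchicine 1 mg/kg was given i.p. before a tail-vein injection of 10 μCi (0.37 MBq) of purified 177Lu-conjugate. Tissues were taken at 24 h, weighed and gamma-counted as %ID/g; mean ± SD, n = 5.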
(In general: A xenograft is tissue or cells of one species grown in another, often human tumour cells in immunodeficient mice.)

Data set [3] is described as follows: Drug uptake in small intestine of SCID mouse xenografted with human HT-29 cells pretreated for 1 hr with colchicine at 1 mg/kg, ip followed by 177Lu labelled compound at 0.37 MBq/mouse, iv measured at 24 hrs by gamma counter analysis. In kind it is ADME, organism-based. To be noted: in vivo. Put shortly: as §1
Data set [4] in a line: Drug uptake in brain of SCID mouse xenografted with human HT-29 cells pretreated for 1 hr with colchicine at 1 mg/kg, ip followed by 177Lu labelled compound at 0.37 MBq/mouse, iv measured at 24 hrs by gamma counter analysis. In kind it is ADME, organism-based. To be noted: in vivo. Put shortly: as §1
Data set [5] in a line: Drug uptake in heart of SCID mouse xenografted with human HT-29 cells using 177Lu labelled compound at 0.37 MBq/mouse, iv co-treated with D-lysine at 40 mg/kg measured at 24 hrs by gamma counter analysis. Type of data set: ADME, organism-based. To be noted: in vivo. Put shortly:
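Female SCID mice bore s.c. HT-29 xenografts (5 × 10^6 cells in Matrigel, about 80 mm3). D-lysine 40 mg/kg was co-injected i.v. with 10 μCi (0.37 MBq) of purified 177Lu-conjugate. Tissues were harvested at 24 h, weighed and gamma-counted, reported as %ID/g; mean ± SD, n = 5.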

Data set [6] deals with T1, Procathepsin L. Nature of the data set: Inhibition of human liver cathepsin L using Z-Phe-Arg-AMC as substrate assessed as second order rate constant measured every 5 mins for 1 hr by fluorescence assay. The method, boiled down: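 Human liver cathepsin L in acetate buffer pH 5.5 (340 mM sodium acetate, 60 mM acetic acid, 1 mM EDTA, 3 mM DTT). Conjugate 1–500 nM; Z-Phe-Arg-AMC 100 μM; 37 °C. […] Biological triplicate.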

Data set [7] is described as follows: Ratio of drug uptake in SCID mouse xenograted with human HT-29 cells assessed as tumour retention to drug uptake in blood of SCID mouse xenografted with human HT-29 cells cotreated with D-lysine at 40 mg/kg measured after 24 hrs using 177Lu labelled compound. In kind it is ADME, organism-based, Tumor/Blood. The method, boiled down:
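HT-29 s.c. xenografts in female SCID mice. 177Lu conjugate given i.v. by tail vein at 10 μCi (0.37 MBq)/mouse, co-injected with D-lysine 40 mg/kg. Tissues were taken at 24 h, weighed and gamma counted. Uptake expressed as %ID/g (n = 5, mean ± SD); tumor-to-tissue ratios derived from these values.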

Data set [8] is described as follows: Ratio of drug uptake in SCID mouse xenograted with human HT-29 cells assessed as tumour retention to drug uptake in small intestine of SCID mouse xenografted with human HT-29 cells cotreated with D-lysine at 40 mg/kg measured after 24 hrs using 177Lu labelled compound. In kind it is ADME, organism-based, Tumor/Small intestine. To be noted: in vivo.
A short description of data set [9]: Ratio of drug uptake in SCID mouse xenograted with human HT-29 cells assessed as tumour retention to drug uptake in muscle of SCID mouse xenografted with human HT-29 cells cotreated with D-lysine at 40 mg/kg measured after 24 hrs using 177Lu labelled compound. Type of data set: ADME, organism-based, Tumor/Muscle. To be noted: in vivo.
A short description of data set [10]: Drug retention in kidney of mouse xenografted with human HT-29 cells assessed as reduction in tissue-conjugate adduct formation at 29.6 MBq co-treated with D-lysine at 40 mg/kg measured after 72 hrs using 177Lu labelled compound by SDS-PAGE analysis. Type of data set: ADME, organism-based. The note with it: in vivo.
The nature of data set [11]: Drug retention in tumor of mouse xenografted with human HT-29 cells assessed as tissue-conjugate adduct formation at 29.6 MBq co-treated with D-lysine at 40 mg/kg measured after 72 hrs using 177Lu labelled compound by SDS-PAGE analysis. In kind it is ADME, organism-based, Neoplasm. The note with it: in vivo.
The nature of data set [12]: Drug retention in human HT-29 cells assessed as increase in mean fluorescence intensity at 5 uM incubated for 2 hrs and measured at 2 to 4 hrs using natEu labelled compound by lysotracker green staining based confocal microscopic analysis. Type of data set: ADME, cell-based. To be noted: ht-29, 2 h. The method, boiled down:
(§2)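 HT-29 cells (1.25 × 10^5/well) loaded with natEu conjugate (5 μM), washed, then chased in fresh medium up to 24 h. Lysotracker Green (100 nM) applied 2 h before each read; cells fixed and imaged confocally at 405/488 nm. Per-cell mean fluorescence and Lysotracker co-localization quantified.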

Data set [13] in a line: Drug localization in endolysosomal compartment of human HT-29 cells assessed as co-localization efficiency at 5 uM incubated for 2 hrs and measured over 24 hrs using natEu labelled compound by lysotracker green staining based confocal microscopic analysis relative to control. Type of data set: ADME, subcellular. To be noted: ht-29, 5 µM. The method, boiled down: as §2

Data set [14] addresses T1, Procathepsin L. Nature of the data set: Binding affinity to human liver cathepsin L assessed as protein-conjugate adduct formation at 0.74 MBq incubated for 30 mins in presence of E-64 using 177Lu labelled compound by SDS-PAGE analysis. The note with it: 0.74 M. Put shortly: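 Purified human liver CatB or CatL (3 nM) in 50 mM sodium acetate/1 mM EDTA pH 5.0 incubated 30 min with 177Lu conjugate (500,000 cpm) in Tris/MgCl2/DTT buffer pH 5.5, alone or with E-64 (10 μM) or N1 (20 μM). Mixtures heated 85 °C 2 min, run on 16% tris-glycine gel at 110 V for 90 min, and read by phosphor autoradiography.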

Data set [15] in a line: Drug distribution in human HT-29 cells assessed as adduct signals at 24 hrs relative to baseline. Type of data set: ADME, cell-based. The note with it: ht-29, 24 h. Put shortly:
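HT-29 cells preloaded 4 h with 177Lu conjugate (0.74 MBq), washed and chased in fresh medium. Lysates taken at 0 and 24 h and run on SDS-PAGE autoradiography; adduct band radioactivity at 24 h expressed relative to the 0 h intensity.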

The nature of data set [16]: Drug retention in kidney lysates of mouse xenografted with human HT-29 cells assessed as macromolecule associated radioactivity at 29.6 MBq measured after 72 hrs using 177Lu labelled compound by gamma counter analysis relative to control. The note with it: in vivo. Type of data set: ADME, tissue-based. Put shortly: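 HT-29 xenograft mice given 800 μCi (29.6 MBq) 177Lu conjugate i.v. and killed at 72 h. Tumor, liver and kidney homogenized in RIPA with protease inhibitor and supernatants run on SDS-PAGE autoradiography. Other supernatant aliquots filtered through 10 kDa MWCO devices to give the % macromolecule-associated radioactivity; n = 3.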

T1 sequence (P07711 114-333 limits assumed): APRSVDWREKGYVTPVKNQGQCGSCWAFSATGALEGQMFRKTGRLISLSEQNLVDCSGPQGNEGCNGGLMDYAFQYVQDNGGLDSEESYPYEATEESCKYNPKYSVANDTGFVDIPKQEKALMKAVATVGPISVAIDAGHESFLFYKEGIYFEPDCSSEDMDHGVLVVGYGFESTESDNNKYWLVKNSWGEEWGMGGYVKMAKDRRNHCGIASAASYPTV

One may read the Kp as the ratio of the level in a tissue or fluid to that in plasma or blood. For the molecule `Cc1cc(O)cc(C)c1C[C@H](NC(=O)[C@@H]1CCCN1C(=O)[C@H](CCCNC(=N)N)NC(=O)[C@H](CCCNC(=N)N)N(C)C(=O)[C@@H]1CCCN1C(=O)[C@H](CCCCN)NC(=O)[C@@H](CO)NC(=O)[C@@H](CO)NC(=O)[C@@H](CO)NC(=O)[C@H](Cc1cn(CCNC(=O)[C@H](CCCNC(=N)N)NC(=O)[C@H](CC(C)C)NC(=O)C2OC2C(=O)O)nn1)NC(=O)CN1CCN(CC(=O)O)CCN(CC(=O)O)CCN(CC(=O)O)CC1)C(=O)N[C@H](C(=O)N[C@@H](CC(C)C)C(=O)O)C(C)(C)C` (stereo partly specified), the outcome on Procathepsin L [1] and on Procathepsin L [14] was inactive. In addition, the Drug uptake in data set [2] is on record as 3.2 % ID/g; in [3] it was 2.2 % ID/g; in data set [4] it was 0.07 % ID/g; in [5], 0.14 % ID/g; in data set [10], 47%; in data set [11], “Active”. Moreover, the Drug uptake result in data set [12] is “Not Active”; in data set [13], 60%; in data set [15] it was 55%; in [16], 80%. On Procathepsin L [6], the K came to 24000 M⁻¹ s⁻¹. Besides, in data set [7], the concentration ratio (Kp) at 24 h turned out to be 299. Moreover, the Ratio was 4 in [8] and 250 in [9].
